According to ChEMBL document CHEMBL1128325, “Microsphere formation in a series of derivatized alpha-amino acids: properties, molecular modeling, and oral delivery of salmon calcitonin” (J Med Chem, 1995):

Assay: Partition coefficient (logP)
Format: physicochemical
Conditions: octanol/water
Summary of the method: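 Computed rather than measured: derived from the reported experimental log P values of the parent amino acids by adding fragment constants for the N-substituent.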

SMILES	logP (read-out: logP)	logP
CC(C)C(NC(=O)c1ccccc1)C(=O)O (stereo unspecified)	-1.3	
CC(=O)NC(Cc1ccccc1)C(N)=O (stereo unspecified)	-1.76	
CNC(Cc1ccccc1)C(=O)O (stereo unspecified)	-0.93	
CN(C)C(Cc1ccccc1)C(=O)O (stereo unspecified)	-0.43	
O=CNC(Cc1ccccc1)C(=O)O (stereo unspecified)	-1.21	
O=C(NC(Cc1ccccc1)C(=O)O)C1CCCCC1 (stereo unspecified)	-0.27	
NCCCCC(NS(=O)(=O)c1ccccc1)C(=O)O (stereo unspecified)	-2.8	
O=C(NC(Cc1ccccc1)C(=O)O)C1CCCC1 (stereo unspecified)	-0.77	
COC(=O)C(Cc1ccccc1)NC(C)=O (stereo unspecified)	-0.2	
CC(C)CC(NS(=O)(=O)c1ccccc1)C(=O)O (stereo unspecified)	-1.69	
CC(C)C(NS(=O)(=O)c1ccccc1)C(=O)O (stereo unspecified)	-1.8	
O=C([O-])CNC(=O)c1ccccc1.[Na+]	-2.68	
O=C(O)C(CO)NS(=O)(=O)c1ccccc1 (stereo unspecified)	-3.98	

Other lines, results leading:

logP (read-out: logP)	logP	SMILES
-2.02		NCCCCC(NC(=O)c1ccccc1)C(=O)O (stereo unspecified)
-0.63		O=C(NC(Cc1ccccc1)C(=O)O)c1ccccc1 (stereo unspecified)
-1.89		NC(=O)C(Cc1ccccc1)NC(=O)c1ccccc1 (stereo unspecified)
-1.11		O=C(NC(Cc1ccccc1)C(=O)O)OCc1ccccc1 (stereo unspecified)
-1.41		O=C(O)C(Cc1ccccc1)NS(=O)(=O)c1ccccc1 (stereo unspecified)
-2.29		O=C(O)CCC(NC(=O)c1ccccc1)C(=O)O (stereo unspecified)
-0.53		O=C(NC(Cc1ccccc1)C(=O)O)c1ccccc1O (stereo unspecified)
-0.13		COC(=O)C(Cc1ccccc1)NC(=O)c1ccccc1 (stereo unspecified)
-2.09		NCCCC(NC(=O)c1ccccc1)C(=O)O (stereo unspecified)
-1.22		O=C(NCCCCC(NC(=O)c1ccccc1)C(=O)O)c1ccccc1 (stereo unspecified)
-0.91		CC(C)CC(NC(=O)c1ccccc1)C(=O)O (stereo unspecified)
-1.29		O=C(NCCCC(NC(=O)c1ccccc1)C(=O)O)c1ccccc1 (stereo unspecified)
-2.24		O=C(NC(Cc1ccc(O)cc1)C(=O)O)c1ccccc1 (stereo unspecified)
-2.14		CC(NC(=O)c1ccccc1)C(=O)O (stereo unspecified)
-1.34		O=C(CC(=O)c1ccccc1)NC(Cc1ccccc1)C(=O)O (stereo unspecified)
-0.13		O=C(Cc1ccccc1)NC(Cc1ccccc1)C(=O)O (stereo unspecified)
	-0.7	CC(=O)NC(Cc1ccccc1)C(=O)O (stereo unspecified) [AFALANINE]
-2.79		O=C(O)CC(NC(=O)c1ccccc1)C(=O)O (stereo unspecified)
